24 compounds from ChEMBL document CHEMBL2424605, “Discovery of novel (1S)-(-)-verbenone derivatives with anti-oxidant and anti-ischemic effects” (Bioorg Med Chem Lett, 2013) can be followed below.

The test system of series [1] is Cortical neurone. As to the kind of experiment: Anti-ischemic activity in Sprague-Dawley rat cortical neurons assessed as reduction of oxygen-glucose deprivation/reoxygenation-induced neuronal injury at 10 uM incubated for 30 mins prior to induction of oxygen-glucose deprivation and maintained during entire period of oxygen-glucose deprivation/reoxygenation measured after 9 hrs by LDH assay. In kind it is functional. The essentials:
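Rat cortical neurons given 90 min oxygen-glucose deprivation, then 9 h reoxygenation. Compound, MK801 or trolox (10 µM or indicated concentrations) applied 30 min before OGD and kept through OGD/R. Neuronal injury read by LDH assay; mean ± SEM, N = 24.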

Series [2] has as its system Cortical neurone. As to the kind of experiment: Anti-ischemic activity in Sprague-Dawley rat cortical neurons assessed as reduction of oxygen-glucose deprivation-induced intracellular oxidative stress at 10 uM incubated for 30 mins prior to induction of oxygen-glucose deprivation and maintained during entire period of oxygen-glucose deprivation/reoxygenation measured after 1 hr by H2DCFDA staining-based […] microscopic analysis. It is filed as functional, cell-based. The essentials: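 Neurons pretreated 30 min before 90 min OGD, with treatment kept through reoxygenation. H2DCFDA loaded 1 h after reoxygenation; intracellular oxidative stress read as rise in fluorescence intensity 2 h later by imaging.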

Series [3] concerns Cortical neurone. As to the kind of experiment: Anti-excitotoxic activity in Sprague-Dawley rat cortical neurons assessed as reduction of NMDA-evoked neuronal injury at 10 uM incubated for 30 mins prior to NMDA induction and maintained during NMDA induction for 15 mins measured after 9 hrs. In kind it is functional. The essentials: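 Rat cortical neurons exposed to NMDA for 15 min, then incubated 9 h. Compound or MK801 (10 µM) added 30 min before and kept during NMDA. Injury scored as % inhibition of LDH release, given as median with interquartile range; N = 9–18.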

A short description of series [4]: Antioxidant activity assessed as AAPH-induced free radical scavenging activity at 25 uM preincubated for 30 mins followed by AAPH induction measured every 5 mins for 9 hrs by ORAC assay relative to vehicle-treated control. It is filed as functional. An outline of the steps: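 ORAC: area under the fluorescence decay curve (netAUC) expressed as fold change relative to vehicle control. Mean ± SEM, N = 12; trolox included as reference.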

Series [5] has as its system Radical scavenging activity. As to the kind of experiment: Antioxidant activity assessed as inhibition of DPPH-induced free radical generation at 80 uM after 30 mins relative to control. It is filed as functional. An outline of the steps: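 DPPH scavenging given as % inhibition of DPPH absorbance, with values derived from a standard dose–response curve of vitamin C (0–500 µM). Mean ± SEM, N = 9.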
In general terms: The DPPH test is a chemical assay of radical scavenging.

Series [6] can be described thus: Cytotoxicity against Sprague-Dawley rat cortical neurons assessed as cell viability at 10 uM by LDH assay. Particulars: cortical neurone.
Series [7] deals with Radical scavenging activity. As to the kind of experiment: Antioxidant activity assessed as inhibition of DPPH-induced free radical generation at 1 to 500 uM after 30 mins relative to control. It is filed as functional.
The subject of series [8] is Cortical neurone. As to the kind of experiment: Anti-excitotoxic activity in Sprague-Dawley rat cortical neurons assessed as inhibition of NMDA-induced intracellular calcium uptake at 10 uM incubated for 30 mins prior to NMDA induction measured after 50 secs by fluo-3 AM staining-based […] microscopic analysis. It is filed as functional, cell-based. The essentials: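 Cultured rat cortical neurons loaded with Fluo-3 AM for 30 min with or without 10 µM compound, then exposed to NMDA. Intracellular free Ca2+ read 50 s after NMDA as fold change in integrated fluorescence density of Ca2+-bound Fluo-3 over basal. Median, interquartile range and min–max reported; N = 4–5; compared with NMDA-treated group.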
A general note: Calcium flux is commonly read through the fluorescence of an indicator in the cells.

By inhibition is commonly meant how much of the control response was suppressed.

SMILES strings stand for the structures. Calls of active or inactive are those of the source. The calls are words filed in the database; no cut-off is given here.

As for `CC1(C)[C@@H]2C[C@H]1C(/C=C/c1ccc(O)cc1)=CC2=O`, the outcome in the series with Cortical neurone [1] and in the series on Cortical neurone [3] was Active. Moreover, the outcome in the series with Cortical neurone [2] was inactive. Moreover, in series [4], the fold change (FC) turned out to be 10.7. For the same compound, the inhibition in series [5] was found to be 19.1%. Besides, the Activity result in series [6] is given as “Non-toxic”.
As for `COc1cc(O)cc(OC)c1/C=C/C1=CC(=O)[C@H]2C[C@@H]1C2(C)C`, the fold change (FC) in series [4] came out at 11.5. For the same compound, in series [5], the inhibition was 55.8%. Further, the Activity result in series [6] is “Non-toxic”.
As for `CC1(C)[C@@H]2C[C@H]1C(/C=C/c1ccc(O)c(O)c1)=CC2=O`, the outcome with Cortical neurone [1], in the series on Cortical neurone [2] and in the series with Cortical neurone [3] was Active. Besides, the fold change (FC) in series [4] turned out to be 9.09. Besides, the inhibition in series [5] was 91.6%. In addition, in series [6], the Activity entry is reported as “Non-toxic”.
As for `CC1(C)[C@@H]2C[C@H]1C(/C=C/c1ccccc1O)=CC2=O`, in series [4], the fold change (FC) is 6.84. The inhibition in series [5] came out at 4.64%. Besides, in series [6], the Activity result was “Non-toxic”.
As to `CC1(C)[C@@H]2C[C@H]1C(/C=C/c1ccc(-n3cccc3)cc1)=CC2=O`, in series [4], the fold change (FC) came to 6.81. Further, the inhibition result in series [5] was “inactive”. For the same compound, the Activity entry in series [6] is “Non-toxic”.
In the same order, the values of `CC1(C)[C@@H]2C[C@H]1C(/C=C/c1ccncc1)=CC2=O` are 1.56, “inactive” and “Non-toxic”.
In the case of `COc1ccc(/C=C/C2=CC(=O)[C@H]3C[C@@H]2C3(C)C)c(O)c1`, the outcome in the series on Cortical neurone [3] was Active. Further, in series [4], the fold change (FC) was determined as 9.48. In addition, the inhibition in series [5] is 51.2%. For the same compound, in series [6], the Activity result was “Non-toxic”.
With `COc1cc(O)ccc1/C=C/C1=CC(=O)[C@H]2C[C@@H]1C2(C)C`, the fold change (FC) in series [4] was found to be 7.37. The inhibition in series [5] was 38.1%. Moreover, in series [6], the Activity result was “Non-toxic”.
`O=C1O[C@H]([C@@H](O)CO)C(O)=C1O`: the inhibition in series [7] worked out at 74%.
On to `CC1(C)[C@@H]2C[C@H]1C(/C=C/c1ccc(-c3ccccc3)cc1)=CC2=O`, for which, in series [4], the fold change (FC) is 1.85. Further, the inhibition entry in series [5] is “inactive”. In series [6], the Activity result is “Non-toxic”.
On the same counts, the results for `CC1(C)[C@@H]2C[C@H]1C(/C=C/c1cccc(O)c1)=CC2=O` are 5.11, “inactive” and “Non-toxic”.
On the same counts, the results for `CC1(C)[C@@H]2C[C@H]1C(/C=C/c1cccnc1)=CC2=O` are 1.59, “inactive” and “Non-toxic”.
For `COc1cc(/C=C/C2=CC(=O)[C@H]3C[C@@H]2C3(C)C)cc(OC)c1`, in series [4], the fold change (FC) was 3.14. The inhibition result in series [5] is “inactive”. For the same compound, the Activity result in series [6] was “Non-toxic”.
As to `CC1(C)[C@@H]2C[C@H]1C(/C=C/c1ccc(F)cc1)=CC2=O`, the fold change (FC) in series [4] is 1.81. For the same compound, the inhibition result in series [5] was “inactive”. Further, the Activity result in series [6] was “Non-toxic”.
For the compound `Cc1c(C)c2c(c(C)c1O)CCC(C)(C(=O)O)O2` (stereo not given), the fold change (FC) in series [4] came out at 3.11.
On to `CC1(C)[C@@H]2C[C@H]1C(/C=C/c1ccccc1)=CC2=O`, for which the fold change (FC) in series [4] stood at 1.92. Further, the inhibition entry in series [5] is “inactive”. In series [6], the Activity entry was “Non-toxic”.
On to `COc1ccc(/C=C/C2=CC(=O)[C@H]3C[C@@H]2C3(C)C)cc1`, for which the fold change (FC) in series [4] is 2.64. Further, the inhibition entry in series [5] was “inactive”. For the same compound, the Activity entry in series [6] is “Non-toxic”.
In the case of `COc1ccc(OC)c(/C=C/C2=CC(=O)[C@H]3C[C@@H]2C3(C)C)c1`, the fold change (FC) in series [4] turned out to be 2.25. Also, the inhibition entry in series [5] was “inactive”. The Activity entry in series [6] is reported as “Non-toxic”.
In the case of `C[C@]12N[C@H](Cc3ccccc31)c1ccccc12` [DIZOCILPINE], the outcome with Cortical neurone [1] and in the series on Cortical neurone [3] was Active. For the same compound, in series [6], the Activity entry is listed as “Non-toxic”.
As to `CC1(C)[C@@H]2C[C@H]1C(/C=C/c1ccc(O)c(Br)c1)=CC2=O`, in series [4], the fold change (FC) worked out at 11.6. Moreover, the inhibition in series [5] stood at 29.4%. Further, the Activity result in series [6] is recorded as “Non-toxic”.
Consider `COc1ccc(/C=C/C2=CC(=O)[C@H]3C[C@@H]2C3(C)C)cc1OC`, for which the fold change (FC) in series [4] was found to be 2.73. In series [5], the inhibition entry is “inactive”. Further, the Activity entry in series [6] is “Non-toxic”.
Regarding `COc1cc(/C=C/C2=CC(=O)[C@H]3C[C@@H]2C3(C)C)cc(O)c1O` [SP-8356], in the series with Cortical neurone [8], the inhibition result was “Active”. For the same compound, the result with Cortical neurone [1], in the series on Cortical neurone [2] and with Cortical neurone [3] was Active. Moreover, the fold change (FC) in series [4] was determined as 6.86. Also, the inhibition in series [5] was 83.6%. Moreover, in series [6], the Activity result was “Non-toxic”.
As for `CC1(C)[C@@H]2C[C@H]1C(/C=C/c1ccccn1)=CC2=O`, the outcome in the series on Cortical neurone [3] was Active. In series [4], the fold change (FC) was found to be 1.63. Moreover, the inhibition result in series [5] was “inactive”. The Activity result in series [6] is reported as “Non-toxic”.
Regarding `CC1=CC(=O)[C@H]2C[C@@H]1C2(C)C` [LEVOVERBENONE], the fold change (FC) in series [4] was 1.19. In series [5], the inhibition entry is “inactive”. Besides, in series [6], the Activity entry was “Non-toxic”.
